As usually defined, the AC50 is the concentration giving half of the maximal activity seen.

“And” between values parts separate entries of the source, which are not always exact repeats. Identical values can stand only once. The source made the active and inactive calls.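 How the source made its calls: active means falling signal, meaning toxicity, with AC50 at or below twice the top valid dose for that sample; inconclusive means flat curve showing 30 to 70% toxicity, or poor fit; inactive means the rest.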

Experimental findings from PubChem BioAssay AID602394 (Broad Institute, 2012) are described below.

The subject of the first experiment is NIH 3T3 fibroblast viability, Alamar Blue fluorescence, 48 h. The experiment can be described thus: cytotoxicity in NIH 3T3 fibroblasts, dose response, cytotoxicity control for antifungal single agent project, cell-based, dry powder, set 2, plate reader (AID 602394).
Conditions: not given
In short, it runs like this: (§1)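 Test system: NIH 3T3 fibroblasts. Amount: 1,000 cells per well, plated overnight before dosing. Timing: 48 h compound exposure at 37 °C, then 2–3 h dye incubation. Benchmarks: geldanamycin at 10 µM as inhibition control. Medium: Optimem supplemented with 2.5% fetal bovine serum. Detection: Alamar Blue fluorescence, Ex 544/Em 590 nm.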
As for `Cc1ccc(N2C(=S)N(C(=O)OC(C)C)C(=O)C23CCCCC3)cc1`, the AC50 was > 52 µM (inactive).

For the compound `CCCCN1C(=O)N(c2ccc(C)cc2)C2(CCCCC2)C1=S`, the AC50 was 20.9 µM. Same read-out and setting: then `CCOC(=O)N1C(=O)C2(CCCCC2)N(c2ccc(C(C)(C)C)cc2)C1=S`, with 16.5 µM.

`CCOC(=O)N1C(=O)C2(CCCCC2)N(c2ccc(CC)cc2)C1=S`: the AC50 was 19.5 µM.

With `CCOC(=O)N1C(=O)C2(CCCCC2)N(c2ccc(C(F)(F)F)cc2)C1=S`, the AC50 was 12.5 µM. Still for that read-out and setting: then `CCOC(=O)N1C(=O)C2(CCCCC2)N(c2ccc(Cl)cc2)C1=S`, with 22.3 µM.

In the case of `CCOC(=O)N1C(=O)C2(CCCCC2)N(c2ccc(-c3ccccc3)cc2)C1=S`, the AC50 is 9.81 µM. Same read-out and setting: then `CCOC(=O)N1C(=S)N(c2ccc(C)cc2)C2(CCCCC2)C1=NCc1ccccc1`, with > 52 µM (inactive). On the same count and under the same terms, then `CCOC(=O)N1C(=O)C2(CCCCC2)N(c2ccc(C(C)C)cc2)C1=S`, with 13.8 µM; and `CCOC(=O)N1C(=O)C2(CCCCC2)N(c2cccc(C)c2)C1=S`, with 24.2 µM; and `Cc1ccc(N2C(=S)N(C(=O)OCc3ccccc3)C(=O)C23CCCCC3)cc1`, with 6.98 µM. Still for that read-out and setting: then `CCCC(=O)N1C(=O)C2(CCCCC2)N(c2ccc(C)cc2)C1=S`, with 18.8 µM; and `CCCCN1C(=O)C2(CCCCC2)N(c2ccc(C)cc2)C1=S`, with 24.2 µM; and `Cc1ccc(N2CC(=O)NC2=S)cc1`, with 20.7 µM.

Tested on in a further experiment: not listed separately
The description is as above. Particulars: NIH 3T3 fibroblast viability, Alamar Blue fluorescence, 48 h; at 2.6 µM (top of the series). The method, boiled down:
as §1
(In general: The colour change of resazurin is a common sign of viable cells or microbes.)
For the compound `CC1/C=C/C=C\C=C\C=C\C=C\C=C\C=C\C(O[C@H]2OC(C)C(O)C(N)C2O)CC2OC(O)(CC(O)CC(O)C(O)CCC(O)CC(O)CC(=O)OC(C)C(C)C1O)CC(O)C2C(=O)O` (stereo partly drawn), the activity change, negative = toxicity was -14.9% (inactive).

The experiment is the same for the next values; noted with them: NIH 3T3 fibroblast viability, Alamar Blue fluorescence, 48 h; at 26 µM (top of the series).
In the case of `CCOC(=O)N1C(=O)C2(CCCCC2)N(c2ccccc2C)C1=S`, the activity change, negative = toxicity was -14% (inactive).

`Cc1ccc(N2C(=O)N(C)C(=O)C23CCCCC3)cc1`: the activity change, negative = toxicity is -27.1% (inactive). On the same count and under the same terms, then `Cc1ccc(N2C(=O)NC(=O)C23CCCCC3)cc1`, with -10.2% (inactive); and `Cc1ccc(N2C(=S)N(S(C)(=O)=O)C(=O)C23CCCCC3)cc1`, with -8.26% (inactive); and `CCOC(=O)N1C(=S)NC(=O)C12CCCCC2`, with 2.71% (inactive). Consider `CCOC(=O)N1C(=O)C2(CCCCC2)NC1=S`, for which the activity change, negative = toxicity was 4.41% (inactive). The same measure, in the same setting: then `Cc1ccc(N2C(=S)NC(=O)C23CCOCC3)cc1`, with 29.4% (inactive); and `CCCc1ccc(N2C(=S)N(C(=O)OCC)C(=O)C23CCCCC3)cc1`, with -15.8% (inactive). Still for that read-out and setting: then `Cc1ccc(N2C(=O)C(=O)NC2=S)cc1`, with 3.56% (inactive); and `CCOC(=O)N1C(=O)C2(CCCCC2)N(c2ccccc2)C1=S`, with 17.3% (inactive); and `CCOC(=O)N1C(=O)N(c2ccc(C)cc2)C2(CCCCC2)C1=O`, with 7.79% (inactive). For the compound `CCOC(=O)N1C(=O)C2(CCCCC2)N(c2ccc(C#N)cc2)C1=S`, the activity change, negative = toxicity was 10.9% (inactive). Same read-out and setting: then `CCOC(=O)N1C(=O)C2(CCC2)N(c2ccc(C)cc2)C1=S`, with -6.41% (inactive); and `O=C1NC(=S)N(Cc2ccccc2)C12CCCCC2`, with 5.77% (inactive); and `Cc1ccc(N2C(=S)N(C)C(=O)C23CCCCC3)cc1`, with -4.95% (inactive) and -14.4% (inactive). Consider `CCOC(=O)N1C(=O)C2(CCOCC2)N(c2ccc(C)cc2)C1=S`, for which the activity change, negative = toxicity is 8.99% (inactive). Still for that read-out and setting: then `CCOC(=O)N1C(=O)C2(CCCCC2)N(Cc2ccccc2)C1=S`, with -2.91% (inactive). Same read-out and setting: then `CCOC(=O)N1C(=O)C2(CCCC2)N(c2ccc(C)cc2)C1=S`, with 8.13% (inactive); and `Cc1ccc(N2C(=O)C3(CCCCC3)NC2=S)cc1`, with -13% (inactive).

As to `CCOC(=O)N1C(=O)C2(CCCCC2)N(c2ccc(F)cc2)C1=S`, the activity change, negative = toxicity is -18.1% (inactive). Still for that read-out and setting: then `CCOC(=O)N1C(=O)C(C)(C)N(c2ccc(C)cc2)C1=S`, with 14.6% (inactive); and `Cc1ccc(N2C(=S)N(C(=O)Oc3ccccc3)C(=O)C23CCCCC3)cc1`, with 0.942% (inactive); and `Cc1ccc(N2CC(=O)NC2=O)cc1`, with 22.5% (inactive). Regarding `CCCCN1C(=O)N(c2ccc(C)cc2)C2(CCCCC2)C1=O`, the activity change, negative = toxicity was -35.3% (inactive).

Consider `CCOC(=O)N1C(=O)C2(CCCCC2)N(C(C)C)C1=S`, for which the activity change, negative = toxicity was -8.87% (inactive). With `O=C1NC(=S)N(c2ccccc2)C12CCCCC2`, the activity change, negative = toxicity was 52.9% (inactive). For the compound `Cc1ccc(N2C(=S)NC(=O)C23CCCCC3)cc1`, the activity change, negative = toxicity was 12.5% (inactive). Still for that read-out and setting: then `CCOC(=O)N1C(=O)C2(CCCCC2)N(c2ccc(OC)cc2)C1=S`, with 21.1% (inactive). Same read-out and setting: then `O=C1NC(=S)N(c2ccc(F)cc2)C12CCCCC2`, with 10.6% (inactive); and `Cc1ccc(N2C(=S)NC(=O)C2(C)C)cc1`, with -5% (inactive); and `Cc1ccc(N2C(=S)NC(=O)C23CCC3)cc1`, with 25% (inactive). Still for that read-out and setting: then `O=C1NC(=S)NC12CCCCC2`, with 3.57% (inactive); and `CC(C)N1C(=S)NC(=O)C12CCCCC2`, with 47.5% (inactive).
